TRPC4 block: TRPC4 (mouse) channel inhibition; HEK293 TRPC4beta/mu-opioid, DAMGO-evoked Fluo4 calcium flux; stronger effect = lower value; Q9QUQ5; AID 2247; actives 0.39% (n = 300,000); B-score at 10 µM;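 active = B-score over 3 SD under the library average, no early fluorescence shift, positive overall ratio signal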
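test system = HEK293 cells with stable TRPC4beta plus mu-opioid receptor expression | detection = Fluo4 Ca2+ flux fluorescence | read-out = integrated fluorescence ratio relative to baseline, converted to per-well B score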
TRPC4 act: activators of mouse TRPC4 channel. B-score at 10 µM. Q9QUQ5. actives 0.49% (n = 310,000). HEK293 TRPC4beta/mu-opioid, Fluo4 calcium fluorescence; stronger effect = higher value;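 active = B-score above 5 SD of library B-scores, and initial fluorescence ratio not above library mean plus 5 SD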;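 note: positive B-score marks a calcium rise read as TRPC4 activation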
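Technique: kinetic Fluo4 calcium fluorescence; Test system: TRPC4beta and mu-opioid receptor HEK293 stable cells; Measure: B-scored integrated calcium fluorescence ratio; Benchmarks: low control buffer alone, high control maximal DAMGO; Schedule: 45 min room-temperature Fluo4 loading, 110 s read.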
TRPC6 activator: mouse TRPC6 channel activation | Q61143 | HEK293-TRPC6 membrane potential dye fluorescence; stronger effect = higher value | B-score at 10 µM | actives 0.13% (n = 310,000) | AID 2550;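 active = B-score of the integrated fluorescence ratio above library mean plus 3 SD, and starting fluorescence ratio within library mean plus 5 SD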;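 note: higher score means more depolarization so channel activation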
Target sequence (Q61143 whole entry, looked up): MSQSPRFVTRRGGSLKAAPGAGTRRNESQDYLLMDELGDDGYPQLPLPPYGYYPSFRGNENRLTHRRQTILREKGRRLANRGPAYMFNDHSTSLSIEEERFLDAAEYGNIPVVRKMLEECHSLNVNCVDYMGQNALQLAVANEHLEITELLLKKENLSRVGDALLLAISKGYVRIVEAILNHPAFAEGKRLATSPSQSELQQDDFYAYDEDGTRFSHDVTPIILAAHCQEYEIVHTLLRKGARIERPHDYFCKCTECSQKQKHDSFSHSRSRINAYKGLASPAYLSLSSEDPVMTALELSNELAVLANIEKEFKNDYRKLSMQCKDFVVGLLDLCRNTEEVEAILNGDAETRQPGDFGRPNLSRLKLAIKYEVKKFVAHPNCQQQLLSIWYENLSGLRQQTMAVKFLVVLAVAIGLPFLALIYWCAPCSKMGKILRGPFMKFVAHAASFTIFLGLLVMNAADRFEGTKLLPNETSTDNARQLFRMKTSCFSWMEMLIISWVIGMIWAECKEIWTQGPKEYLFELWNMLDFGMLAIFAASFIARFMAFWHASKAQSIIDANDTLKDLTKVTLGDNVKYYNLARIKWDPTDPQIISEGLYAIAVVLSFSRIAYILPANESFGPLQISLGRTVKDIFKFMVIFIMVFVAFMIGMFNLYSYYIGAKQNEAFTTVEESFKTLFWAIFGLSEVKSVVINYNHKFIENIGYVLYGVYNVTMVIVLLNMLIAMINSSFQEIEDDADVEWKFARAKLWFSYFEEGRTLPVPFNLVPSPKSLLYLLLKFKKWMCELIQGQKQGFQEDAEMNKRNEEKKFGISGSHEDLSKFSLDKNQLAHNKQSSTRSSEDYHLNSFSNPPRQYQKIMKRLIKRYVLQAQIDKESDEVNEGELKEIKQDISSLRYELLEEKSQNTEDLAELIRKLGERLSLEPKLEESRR
TRPC4 potent: allosteric potentiators of mouse TRPC4 channel; Q9QUQ5; HEK293 TRPC4beta/mu-opioid, DAMGO EC20, Fluo-4 Ca2+ flux; stronger effect = higher value; B-score at 10 µM; actives 0.42% (n = 310,000);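 active = B-score of calcium response area above 5 SD of library B-scores, with initial fluorescence ratio within 5 SD of library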
TRPC6 inh: inhibitors of mouse TRPC6 channel; HEK293-TRPC6, membrane potential dye, ACh-evoked depolarization; stronger effect = lower value; B-score at 10 µM; actives 1.1% (n = 310,000); AID 2553;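 active = B-score under library mean minus 3 SD, initial fluorescence not abnormally high, positive integrated signal ratio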;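 note: B-score derived from integrated fluorescence ratio over the kinetic read; more negative B-score means stronger inhibition of depolarization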
Kir21 block: inhibitors of mouse Kir2.1 inward-rectifier potassium channel | HEK293-Kir2.1, FluxOR thallium flux fluorescence; stronger effect = lower value | B-score at 10 µM | AID 1672 | P35561 | actives 0.85% (n = 310,000);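 active = fluorescence ratio B-score at or below minus 3 SD of library scores, with starting-brightness B-score within 2 SD, cut at about -4.2 in these data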;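 note: channel flux triggered by added potassium and thallium sulfate stimulus; B-score of peak minus minimum fluorescence over baseline after thallium stimulus; more negative B-score means stronger Kir2.1 block with less thallium influx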
TRPC4 spec 2: second selectivity test of TRPC6 inhibitors: effect on mouse TRPC4 | shares compounds with TRPC6 inh | HEK293 TRPC4/MOR, membrane potential dye fluorescence; channel activated by saturating DAMGO dose | inhibition, % at 10 µM | actives 42% (n = 920) | AID 2776;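 active = compounds whose fluorescence signal differed from control wells by over 3 SD, either direction, in both duplicate plates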
TRPC4 spec: selectivity of TRPC6 inhibitors: effect on mouse TRPC4; shares compounds with TRPC6 inh; HEK293 TRPC4/mu-opioid, membrane potential fluorescence; activity change, negative = inhibition, % at 10 µM; actives 61% (n = 920); AID 2777;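 active = rise or fall in signal beyond 3 SD of buffer-only wells in both replicate plates, either sign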;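 note: integrated kinetic ratio of fluorescence range over baseline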
HEK293 MPD ctr 2-1: second counter-screen for TRPC6 inhibitors: parental HEK293 cells. shares compounds with TRPC6 inh. parental HEK293 membrane potential dye fluorescence; maximal acetylcholine challenge after compound addition. signal change vs control, % at 10 µM. actives 31% (n = 920). AID 2779;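 active = membrane potential signal moving either way by over 3 SD of the maximum-effect control, in both duplicate plates, meaning non-specific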
HEK293 MPD ctr-1: checks TRPC6 inhibitor effects in parental HEK293 cells; shares compounds with TRPC6 inh; parental HEK293 membrane potential dye fluorescence; membrane potential signal change, % at 10 µM; actives 60% (n = 920);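 active = membrane potential signal shifting up or down by more than 3 SD of buffer-only wells, on both duplicate plates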
HEK293 MPD ctr-2: counter-screen for TRPC6 modulators: effect in parental HEK293 cells; shares compounds with TRPC6 inh; membrane potential dye fluorescence; membrane potential signal change, % at 10 µM; actives 51% (n = 2,400); AID 488924;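 active = membrane potential signal moves up or down beyond 5 SD from buffer-only wells, on both duplicate plates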
HEK293 MPD ctr 2-2: second check of TRPC6 modulator effects in parental HEK293 cells; shares compounds with TRPC6 inh; AID 488926; actives 14% (n = 2,400); inhibition, % at 10 µM; membrane potential dye fluorescence; after compound, maximal acetylcholine stimulation;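 active = membrane potential signal drops by more than 5 SD from the mean control signal, in both duplicate plates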
TRPC4 ctr mod: tests whether TRPC6 modulators also affect mouse TRPC4. percent change from control (negative = decrease, positive = increase), % at 10 µM. shares compounds with TRPC6 inh. actives 69% (n = 2,400). HEK293 TRPC4/mu-opioid, membrane potential fluorescence. AID 488927;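 active = membrane potential signal moved up or down beyond 5 SD of buffer control wells, in both duplicate plates, actives on both sides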
TRPC4 ctr inh 2: second check of whether TRPC6 modulators also affect mouse TRPC4 | actives 55% (n = 2,400) | HEK293 TRPC4/mu-opioid, membrane potential dye fluorescence; stimulated with maximal-effect DAMGO | inhibition, % at 10 µM | shares compounds with TRPC6 inh;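 active = drop in membrane potential signal beyond 5 SD of the control wells in both duplicate plates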;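 note: TRPC4 counter screen for TRPC6 hits run under conditions tuned for TRPC6 not TRPC4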
TRPC6 inh conf: confirmation of mouse TRPC6 inhibitors; actives 43% (n = 3,300); AID 488960; shares compounds with TRPC6 inh; HEK293-TRPC6, membrane potential dye, ACh-evoked depolarization; inhibition, % at 10 µM;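 active = fluorescence ratio falls more than 5 SD below the full-stimulation control mean, in both duplicate runs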;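 note: integrated fluorescence ratio of peak minus minimum over baseline after agonist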
TRPC6 act confirm: confirmation of mouse TRPC6 activators; actives 11% (n = 2,800); HEK293-TRPC6 membrane potential dye fluorescence, FDSS; shares compounds with TRPC6 inh; activation, % at 10 µM;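 active = ratio signal rise beyond 5 SD above unstimulated control wells' mean, seen in both duplicate runs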
A number is an active result; - = inactive; . = no result shown. Hits are enriched below; roughly 2.9% of the tested compounds scored in any of these assays.

SMILES | TRPC4 block | TRPC4 act | TRPC6 activator | TRPC4 potent | TRPC6 inh | Kir21 block | HEK293 MPD ctr-2 | HEK293 MPD ctr 2-2 | TRPC4 ctr mod | TRPC4 ctr inh 2 | TRPC6 inh conf | others
COCCCNC(=S)N1CCC(NC(=O)Nc2ccc(C)cc2)CC1 | - | - | - | - | - | - | . | . | . | . | .
Cc1cc(=O)n2c3ccccc3n(CC(O)CN3CCCC3)c2c1C#N (stereo not drawn) | - | - | - | - | -8 | - | . | . | . | . | 53% | TRPC4 spec 2=68%;TRPC4 spec=-19%;HEK293 MPD ctr 2-1=-;HEK293 MPD ctr-1=-280%;TRPC6 act confirm=-
COC(=O)C1(C)NC(c2ccc(OC)cc2)C2C(=O)N(c3ccccc3)C(=O)C21 (stereo not drawn) | - | - | - | - | -7.8 | - | . | . | . | . | - | TRPC4 spec 2=-;TRPC4 spec=-;HEK293 MPD ctr 2-1=-;HEK293 MPD ctr-1=-;TRPC6 act confirm=-
COCCNC(=O)c1cc2nc(-c3ccc(F)cc3)cc(C(F)(F)F)n2n1 | - | - | - | - | - | - | . | . | . | . | .
O=C(Nc1c(C(=O)N2CCN(c3ccccn3)CC2)oc2ccccc12)c1cccc([N+](=O)[O-])c1 | - | - | - | - | - | - | . | . | . | . | .
O=S(=O)(c1cc(Cl)cc(Cl)c1)N1CCCC1c1nc2ccccc2s1 (stereo not drawn) | - | - | - | - | - | - | . | . | . | . | .
CN1CCN(c2ccc(C(=O)c3ccc(Br)cc3)cc2[N+](=O)[O-])CC1 | - | - | - | - | -5.9 | - | - | - | -13% | 43% | - | TRPC6 act confirm=-
CCOC(=O)c1ccc(NC(=O)NCc2ccc(OC)cc2)cc1 | - | - | - | - | - | - | . | . | . | . | .
C=CCc1ccc(OCCOc2cccc3cccnc23)c(OC)c1 | - | - | - | - | - | - | . | . | . | . | .
COc1ccc(CCNC(=O)COC(=O)C23CC4CC(CC(Br)(C4)C2)C3)cc1 | - | - | - | - | - | - | . | . | . | . | .
Cc1ccc(C(=O)N/C(=C/c2ccco2)C(=O)NCCc2c[nH]c3ccccc23)cc1 | - | - | - | - | - | - | . | . | . | . | .
CC(C)(C)c1nnc(NC(=O)Cc2ccccc2[N+](=O)[O-])s1 | - | - | - | - | -6.4 | - | - | - | - | - | - | TRPC6 act confirm=-
COc1ccc(/C=N/Nc2ccccn2)cc1OC | - | - | - | - | -5.83 | - | -121.0% | - | -22.0% | 36.0% | - | TRPC6 act confirm=-
CCOc1ccc(C2=C(C=C(C#N)C#N)C(c3ccccc3)c3ccccc3O2)cc1 (stereo not drawn) | - | - | - | - | - | - | . | . | . | . | .
